High-throughput results as filed in PubChem.
Pf Dd2 growth: blocks growth of Plasmodium falciparum Dd2 parasites. P. falciparum Dd2 growth, SYBR Green, 72 h; hits give low values. activity change, % at 10 µM. 94,000 tested, 2.3% active; in the data active = activity change below about -80%; inconclusive = no clear call, values can overlap the other calls
T cruzi growth-1: T. cruzi proliferation inhibition. T. cruzi beta-gal in NIH3T3, GalScreen luminescence, 90 h. 77,000 tested, 5.9% active. inhibition, % at 8.34 µM;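 active = mean inhibition above about 93%, with at least 55% of replicates each passing it, limit read from the data, passing the limit was not always enough; inconclusive = only one of those two conditions holds; inactive = neither condition holds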
IDH1 mut inh: blocks human IDH1 R132H reductase activity | O75874 | diaphorase/resazurin fluorescence, 60 min | inhibition, % at 10 µM | 70,000 tested, 0.18% active | AID 624101; in the data active = inhibition above about 34%; inconclusive = no clear call, values can overlap the other calls; inactive = below about 11%;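 also: 0% = DMSO and 100% = no enzyme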
Target sequence (O75874 whole entry R132H): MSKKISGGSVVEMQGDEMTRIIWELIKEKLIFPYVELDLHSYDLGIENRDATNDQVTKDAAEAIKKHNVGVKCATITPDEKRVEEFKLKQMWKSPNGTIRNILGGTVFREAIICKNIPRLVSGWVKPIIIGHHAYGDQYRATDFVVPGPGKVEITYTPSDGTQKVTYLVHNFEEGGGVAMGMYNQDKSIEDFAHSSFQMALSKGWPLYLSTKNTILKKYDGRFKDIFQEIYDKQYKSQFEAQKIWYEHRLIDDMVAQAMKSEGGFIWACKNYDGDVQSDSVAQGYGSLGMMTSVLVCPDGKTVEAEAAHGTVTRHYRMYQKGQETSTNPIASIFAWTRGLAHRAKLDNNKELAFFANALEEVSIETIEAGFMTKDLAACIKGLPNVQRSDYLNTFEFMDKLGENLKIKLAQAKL
KDM4C inh: inhibitors of human demethylase GASC-1 KDM4C; GST-KDM4C 2-372, H3K9me3 peptide, LANCE TR-FRET; inhibition, % at 12.5 µM; 96,000 tested, 0.15% active; AID 720574;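 active = mean replicate inhibition above about 25%, with at least 55% of replicates also reaching it, limit read from the data, passing the limit was not always enough; inconclusive = only one of those two conditions met; inactive = neither condition met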
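Test system – GST-tagged GASC-1 (JMJD2C) catalytic fragment, aa 2-372 · Medium – HEPES buffer, pH 7.5, plus ascorbate · Reagent – H3K9me3 peptide with Fe(II)/2OG · Compound – one test concentration per compound · Timing – 30 min reaction, 60 min detection, RT · Technique – TR-FRET with Eu antibody and ULight streptavidin, EDTA stop · Read-out basis – inhibition from TR-FRET ratio decrease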
T cruzi growth-2: inhibitors of T. cruzi proliferation; shares compounds with T cruzi growth-1; T. cruzi beta-gal in NIH3T3, GalScreen luminescence, 90 h; inhibition, % at 8.35 µM; 5,600 tested, 72% active; AID 651739;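 active = mean replicate inhibition above about 95% and at least 55% of replicates individually reaching it, limit read from the data; inconclusive = only one of the two criteria is met; inactive = neither criterion is met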
T cruzi growth-3: inhibitors of T. cruzi proliferation; shares compounds with T cruzi growth-1; T. cruzi beta-gal in NIH3T3, GalScreen luminescence, 90 h; inhibition, % at 2.09 µM; 5,600 tested, 21% active; AID 651740;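 active = mean inhibition above about 95%, with at least 55% of replicates also reaching it, limit read from the data; inconclusive = meets just one of the two conditions; inactive = meets neither condition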;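 also: plate controls were neutral control median for no effect and positive control median for full effect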
NIH3T3 tox: NIH/3T3 (mouse) viability loss; shares compounds with T cruzi growth-1; NIH/3T3 viability, CellTiter-Glo ATP luminescence, 90 h; cytotoxicity (signal decrease), % at 8.35 µM; 5,600 tested, 14% active; AID 651742;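 active = mean signal decrease across replicates above about 35% based on untreated-well scatter, with enough replicates individually passing, limit read from the data; inconclusive = no rule stated though some were filed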;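 also: 0% = median of neutral control wells and 100% = median of positive control wells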
NIH3T3 tox 2: kills mouse NIH/3T3 fibroblasts; AID 651744; inhibition, % at 24.9 µM; 5,600 tested, 56% active; NIH/3T3 viability, CellTiter-Glo ATP luminescence, 90 h; shares compounds with T cruzi growth-1;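 active = mean loss of cell viability signal at or above a set limit, and enough replicates individually reaching it; inconclusive = meets only the mean limit or only the replicate share; inactive = meets neither condition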;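 also: 0% = median of neutral control wells and 100% = median of positive control wells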
* hit, by the source's call. This is a sample that favours compounds with a hit; in the whole collection about 5.8% have one here.

For N#Cc1cccc(-c2ccc([C@@H]3[C@@H](CO)N4CCCCN(C(=O)Nc5cccc(F)c5)C[C@H]34)cc2)c1 the results were Pf Dd2 growth -26, T cruzi growth-1 115*, KDM4C inh 2, T cruzi growth-2 105*, T cruzi growth-3 65, NIH3T3 tox 27 and NIH3T3 tox 2 104*.
`CCCNC(=O)N1CC[C@@H]2[C@H]1c1cc(-c3ccccc3)ccc1N(C)[C@H]2CO` gave Pf Dd2 growth -4, T cruzi growth-1 inconclusive, KDM4C inh 4, T cruzi growth-2 108*, T cruzi growth-3 104*, NIH3T3 tox 8 and NIH3T3 tox 2 12.
For N#C[C@H]1[C@H](c2ccc(-c3ccc(F)cc3)cc2)[C@@H](CO)N1C(=O)Cc1ccccc1 the results were Pf Dd2 growth -9, T cruzi growth-1 inconclusive, KDM4C inh 0, T cruzi growth-2 98*, T cruzi growth-3 49, NIH3T3 tox 40* and NIH3T3 tox 2 96*.
C[C@@H]1CN([C@@H](C)CO)C(=O)c2cc(NS(=O)(=O)c3ccccc3)ccc2O[C@H]1CN(C)S(C)(=O)=O was read as Pf Dd2 growth 28, T cruzi growth-1 28, IDH1 mut inh -1 and KDM4C inh 6.
`C/C=C/c1ccc2c(c1)O[C@H](CN(C)C(=O)Nc1cc(F)ccc1F)[C@@H](C)CN([C@H](C)CO)S2(=O)=O` gave Pf Dd2 growth -33, T cruzi growth-1 28, IDH1 mut inh 3 and KDM4C inh -2.
C[C@H](CO)N1C[C@H](C)[C@H](CN(C)S(=O)(=O)c2cccs2)OCCCC[C@H](C)Oc2ccc(NS(=O)(=O)c3ccc(Cl)cc3)cc2C1=O was read as Pf Dd2 growth -51, T cruzi growth-1 104*, IDH1 mut inh 0, KDM4C inh -1, T cruzi growth-2 102*, T cruzi growth-3 84, NIH3T3 tox -9 and NIH3T3 tox 2 5.
For C[C@H](CO)N1C[C@H](C)[C@H](CN(C)C(=O)c2ccc3c(c2)OCO3)Oc2cc(-c3ccncc3)ccc2S1(=O)=O the results were Pf Dd2 growth -38, T cruzi growth-1 104*, IDH1 mut inh 0, KDM4C inh 0, T cruzi growth-2 81, T cruzi growth-3 59, NIH3T3 tox 16 and NIH3T3 tox 2 28*.
Screening COCC(=O)N(C)C[C@H]1Oc2cc(C#CC3CCCC3)ccc2S(=O)(=O)N([C@H](C)CO)C[C@H]1C returned Pf Dd2 growth 6, T cruzi growth-1 -6 and KDM4C inh 6.
For C[C@H](CO)N1C[C@H](C)[C@@H](CN(C)Cc2ccc(C(F)(F)F)cc2)OCCCC[C@H](C)Oc2ccc(NC(=O)Nc3ccc(C(F)(F)F)cc3)cc2C1=O the results were Pf Dd2 growth 38, T cruzi growth-1 32 and KDM4C inh 12.
OC[C@H]1[C@H](c2ccc(C#Cc3cccnc3)cc2)[C@H]2CN(Cc3ccccc3F)CCCCN21 was read as Pf Dd2 growth -71, T cruzi growth-1 110*, KDM4C inh 2, T cruzi growth-2 107*, T cruzi growth-3 79, NIH3T3 tox 16 and NIH3T3 tox 2 103*.
Screening CNC(=O)C[C@@H]1CC[C@H]2[C@@H](COC[C@@H](O)CN2Cc2ccccc2F)O1 returned Pf Dd2 growth 34 and KDM4C inh -1.
For C[C@@H]1CN([C@H](C)CO)S(=O)(=O)c2ccc(C#Cc3ccccc3F)cc2O[C@@H]1CN(C)C(=O)Cc1ccccc1 the results were Pf Dd2 growth -48, T cruzi growth-1 121*, IDH1 mut inh 0, T cruzi growth-2 97*, T cruzi growth-3 99*, NIH3T3 tox 27 and NIH3T3 tox 2 102*.
COc1ccc(S(=O)(=O)N(C)C[C@H]2Oc3c(NS(=O)(=O)c4c(C)noc4C)cccc3C(=O)N([C@H](C)CO)C[C@H]2C)cc1 was read as Pf Dd2 growth -7, T cruzi growth-1 12, IDH1 mut inh 2 and KDM4C inh 2.
For Cc1ccc(S(=O)(=O)N(C)C[C@@H]2OCCCC[C@H](C)Oc3ccc(NS(=O)(=O)c4ccc(Cl)cc4)cc3C(=O)N([C@@H](C)CO)C[C@H]2C)cc1 the results were Pf Dd2 growth -27, T cruzi growth-1 106*, IDH1 mut inh 0, KDM4C inh 2, T cruzi growth-2 103*, T cruzi growth-3 71, NIH3T3 tox -37 and NIH3T3 tox 2 -10.
For C[C@H]1CN([C@@H](C)CO)C(=O)c2cccc(NC(=O)c3ccncc3)c2O[C@@H]1CN(C)Cc1ccncc1 the results were Pf Dd2 growth 6, T cruzi growth-1 52 and KDM4C inh 3.
For C/C=C/c1ccc2c(c1)O[C@@H](CN(C)Cc1ccc(F)cc1)[C@H](C)CN([C@H](C)CO)S2(=O)=O the results were Pf Dd2 growth -52, T cruzi growth-1 119*, IDH1 mut inh 0, KDM4C inh 0, T cruzi growth-2 98*, T cruzi growth-3 110*, NIH3T3 tox 52* and NIH3T3 tox 2 105*.
Screening O=C(Nc1cc(F)ccc1F)N1CCCCN2[C@@H](CO)[C@@H](c3ccc(-c4cccnc4)cc3)[C@@H]2C1 returned Pf Dd2 growth -36, T cruzi growth-1 82 and KDM4C inh 0.
Cc1ccc(S(=O)(=O)Nc2ccc3c(c2)C(=O)N([C@H](C)CO)C[C@H](C)[C@H](CN(C)C(=O)Nc2ccc(C(F)(F)F)cc2)OCCCC[C@H](C)O3)cc1 was read as Pf Dd2 growth -22, T cruzi growth-1 101*, KDM4C inh 0, T cruzi growth-2 101*, T cruzi growth-3 116*, NIH3T3 tox -15 and NIH3T3 tox 2 -1.
`CC1Oc2c3c(c4c(-c5ccccc5)cc(=O)oc4c2C(=O)C1C)OC(C)(C)C=C3` (stereo not given) gave IDH1 mut inh 6.
Screening CSc1nc2sc3c(c2c2nnc(SCC(=O)Nc4ccccc4)n12)CCC3 returned IDH1 mut inh 2.
Screening CC(C)CC#Cc1ccc2c(c1)O[C@@H](CN(C)CC1CCCC1)[C@H](C)CN([C@@H](C)CO)S2(=O)=O returned Pf Dd2 growth -70 and KDM4C inh 1.
Screening C[C@H]1CN([C@@H](C)CO)C(=O)Cc2cc(NC(=O)Nc3ccc(C(F)(F)F)cc3)ccc2O[C@H]1CN(C)S(=O)(=O)c1ccccc1 returned Pf Dd2 growth -16 and T cruzi growth-1 61.
O=C(c1ccc(F)cc1)N1CCCCN2[C@H](C1)[C@@H](c1ccc(/C=C/c3ccccc3)cc1)[C@@H]2CO was read as Pf Dd2 growth -18, T cruzi growth-1 99*, KDM4C inh -1, T cruzi growth-2 109*, T cruzi growth-3 79, NIH3T3 tox 33 and NIH3T3 tox 2 32*.
